Results from paper PMC2885539 (Archives of biochemistry and biophysics, 2010).
“Also recorded” adds a separate entry of the source.

What was measured:
[1] = cited from earlier work
[2] = intra-articular injection, ref [47]; cited from earlier work
[3] = Equilibrium uptake / competitive binding in adult bovine cartilage; conditions: labeled vs unlabeled Pf-pep
[4] = Calculated diffusion times and temperature effect
Solute properties = type: physicochemical; conditions: known charge of the trivalent peptide
[5] = Net charge estimated by fitting Donnan equilibrium theory to uptake data; type: physicochemical, bovine; conditions: average of individual explants, mean ± SD, n = 68
How it was run: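 Bovine cartilage disks (3-mm, L1/L2) equilibrated 48 h at 4°C in PBS with 0.1% BSA, 0.01% NaN₃ and protease inhibitors containing ¹²⁵I-labelled peptide. Disk and bath counted by gamma counter. Uptake ratio: tissue concentration per water weight over bath concentration. sGAG measured by DMMB after proteinase-K digestion. Z is the exponent of a power-law relating peptide uptake to Na⁺ partitioning calculated from each specimen's GAG density.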

[6] = ref [17], [18]; cited from earlier work
[7] = vs native BSA, ref [21]–[23]; cited from earlier work

For `CN(C)c1ccc2c(-c3ccccc3C(=O)[O-])c3ccc(N(C)C)cc3[o+]c2c1` [tetramethylrhodamine], the “effect of static compression on diffusivity” value ([1]; TMR, ref [49], [50]) is given as “reduced the diffusivities”.
In the case of `O=C(O)c1ccccc1O` [salicylate], the “clearance time from synovial fluid” value [2] is listed as 1 to 5 h.
For Arg-Tyr-Lys-Arg-Thr [Pf-pep], the “binding to sites within cartilage” value [3] was “negligible binding; also recorded: little or no binding of Pf-pep to sites within the tissue; also recorded: did not show measurable binding to the negatively charged GAG chains in cartilage”, the “characteristic time lag L^2/6D” value ([4]; L = 1 mm, D ~1×10^−6 cm^2/s) was ~ 27 min and the “factor of increase of diffusion coefficient at 37°C” value ([4]; Stokes-Einstein relation, from room temperature to 37°C) was ~ 1.4. For the same compound, the “diffusion time constant δ^2/(π^2D)” value ([4]; δ = 400 μm, D ~1×10^−6 cm^2/s) was ~ 2.7 min, the known net charge (Solute properties) was “+3” and the “average net charge Z” value [5] was “+3.07 ± 0.74”.
For `OC[C@H]1OC(O)[C@H](O)[C@@H](O)[C@@H]1O` (stereo partly drawn) [glucose], the “variation of diffusivity with tissue depth” value ([1]; ref [42]) is given as “did not vary significantly with tissue depth”.
In the case of `O=C(O)Cc1ccccc1Nc1c(Cl)cccc1Cl` [diclofenac], the “clearance time from synovial fluid” value [2] is given as 1 to 5 h.
In the case of insulin-like growth factor-1 [IGF-1], the “binding to IGFBPs in cartilage ECM” value [6] is given as “binds to specific IGF binding proteins (IGFBPs)”.
For “cationized bovine serum albumin (BSA): cationized bovine serum albumin”, the “uptake and retention in murine cartilage” value [7] is given as “increased uptake and prolonged retention via binding within murine cartilage compared to native BSA”.
